Among the data in PubChem BioAssay AID504502 (Broad Institute, 2011) are AC50 and activity change, negative = inhibition values, retold here.

Active and inactive are the calls of the source.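 The calls were made as follows: active = compounds whose fitted half-maximal growth inhibition concentration is at most ten times the top tested dose; inconclusive = flat curve with 30 to 70% inhibition, or poor fit; inactive = the rest.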

Assay [1] relates to C. albicans CaCi-2 + fluconazole, Alamar Blue growth, 48 h. In words: C. albicans growth inhibition with fluconazole, confirmation, CaCi-2, fluconazole present, retest, powder, set 6 (AID 504502). The essentials:
(§1)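 Signal: Alamar Blue fluorescence at 1:200 final, excitation 544 nm, emission 590 nm | Test system: Fluconazole-resistant Candida albicans strain CaCi-2 | Quantity: Fungal inoculum at starting OD600 of 0.00015 | Probe or stimulus: Fluconazole 8 µg/mL | Buffer or medium: Defined RPMI medium with MOPS buffer | Times: 48 h growth at 37 °C, 2 h dye step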

Experiment in assay [2]: as above
Particulars: C. albicans CaCi-2 + fluconazole, Alamar Blue growth, 48 h; at 12 µM (top of the series). The essentials: as §1
(In general: The colour change of resazurin is a common sign of viable cells or microbes.)

`O=C(Cn1c2ccccc2c2nc3n(c(=O)c21)CCS3)N1CCCCC1`: the AC50 in assay [1] is 1250 nM. On to `COC(=O)Cn1nc(C2CC2)c2ccccc21`, for which the activity change, negative = inhibition in assay [2] is 0.132% (inactive). On to `COC(=O)Cn1nc(-c2cccnc2)c2ccccc21`, for which the activity change, negative = inhibition in assay [2] was -23.4% (inactive). On the same count and under the same terms, under `CC1(O)CN(C(=O)Cn2c3ccccc3c3nc4n(c(=O)c32)CCS4)C1` stands -0.117% (inactive). `O=C(Cn1c2ccc(F)cc2c2nc3n(c(=O)c21)CCS3)N1CCC(F)(F)C1`: the AC50 in assay [1] is 717 nM.

For `COC(=O)Cn1nc(-c2cnco2)c2ccccc21`, in assay [2], the activity change, negative = inhibition was -10.5% (inactive). On to `O=C(Cn1c2ccccc2c2nc3n(c(=O)c21)CCS3)N1CCCC1`, for which, in assay [1], the concentration at half-maximal activity (AC50) is 795 nM. Regarding `COC(=O)Cn1nc(-c2cccc(C)c2)c2ccccc21`, the AC50 in assay [1] is 646 nM.

As for `O=C(Cn1c2ccccc2c2nc3n(c(=O)c21)CCS3)N1CC=CC1`, in assay [1], the AC50 was 821 nM. As for `CN1CCN(C(=O)Cn2c3ccccc3c3nc4n(c(=O)c32)CCS4)CC1`, the AC50 in assay [1] was 4740 nM. For `O=C(O)Cn1c2ccccc2c2nc3n(c(=O)c21)CCS3`, the activity change, negative = inhibition in assay [2] was -8.34% (inactive).

With `COC(=O)Cn1nc(-c2cccc(F)c2)c2ccccc21`, the AC50 in assay [1] was 1170 nM. As to `COC(=O)n1nc(-c2ccccc2)c2ccccc21`, the activity change, negative = inhibition in assay [2] is 10.4% (inactive).

As to `COC(=O)Cn1nc(C2CCCCC2)c2ccccc21`, the AC50 in assay [1] was 1800 nM. For `O=C(Cn1c2ccccc2c2nc3n(c(=O)c21)CCS3)N1CCC(F)(F)CC1`, the AC50 in assay [1] is 1470 nM. `CC1CCN(CCn2c3ccccc3c3nc4n(c(=O)c32)CCS4)CC1`: in assay [2], the activity change, negative = inhibition is -9.05% (inactive).

Regarding `O=C(Cn1c2ccc(F)cc2c2nc3n(c(=O)c21)CCS3)N1CCC(F)(F)CC1`, in assay [1], the AC50 is 391 nM. Consider `O=C(Cn1c2ccc(F)cc2c2nc3n(c(=O)c21)CCS3)N1CCCC1`, for which, in assay [1], the AC50 is 298 nM. For the molecule `COC(=O)Cn1nc(-c2cccc(OC)c2)c2ccccc21`, in assay [1], the AC50 is 348 nM. `O=C(Cn1c2ccc(F)cc2c2nc3n(c(=O)c21)CCS3)N1CC=CC1`: the AC50 in assay [1] is 276 nM. Consider `O=C(O)Cn1c2ccc(F)cc2c2nc3n(c(=O)c21)CCS3`, for which the activity change, negative = inhibition in assay [2] was 0.059% (inactive). Same read-out and setting: under `COC(=O)Cn1nc(-c2ccccc2)c2cccnc21` stands -41.1% (inactive). With `COC(=O)Cn1nc(C(C)(C)C)c2ccccc21`, the activity change, negative = inhibition in assay [2] was 3% (inactive). Still for that read-out and setting: under `CCc1nn(CC(=O)OC)c2ccccc12` stands 6.18% (inactive). Turning to `O=C(Cn1c2ccccc2c2nc3n(c(=O)c21)CCS3)N1CCC(F)(F)C1`, in assay [1], the AC50 is 3700 nM. `COC(=O)Cn1c2ccc(F)cc2c2nc3n(c(=O)c21)CCS3`: in assay [1], the AC50 is 2080 nM.

The AC50 is the concentration giving half of the maximal activity seen.
